The source of these data is ChEMBL document CHEMBL5500421 (J Med Chem, 2024).

Calls of active or inactive are those of the source. The calls are words filed in the database; no cut-off is given here.

The target in data set [1] is T1, Sphingosine-1-phosphate transporter SPNS2 (Mus musculus) (UniProt Q91VM4).
T1 sequence (whole entry): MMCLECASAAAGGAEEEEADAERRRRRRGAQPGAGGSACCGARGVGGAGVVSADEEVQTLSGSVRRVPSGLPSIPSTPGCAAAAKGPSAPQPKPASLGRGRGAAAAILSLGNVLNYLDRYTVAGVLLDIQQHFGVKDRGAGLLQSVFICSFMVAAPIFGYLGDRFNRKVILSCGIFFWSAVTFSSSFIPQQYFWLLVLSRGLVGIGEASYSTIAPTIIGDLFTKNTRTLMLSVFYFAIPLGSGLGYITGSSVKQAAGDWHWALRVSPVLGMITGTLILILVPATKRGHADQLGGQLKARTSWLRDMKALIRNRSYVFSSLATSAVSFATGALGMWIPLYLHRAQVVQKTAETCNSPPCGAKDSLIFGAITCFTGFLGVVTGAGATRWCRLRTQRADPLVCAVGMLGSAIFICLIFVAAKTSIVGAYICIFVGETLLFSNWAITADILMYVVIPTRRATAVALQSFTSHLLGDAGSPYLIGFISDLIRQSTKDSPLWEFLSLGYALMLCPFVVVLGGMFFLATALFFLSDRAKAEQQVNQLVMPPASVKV
The data set can be described thus: Inhibition of mouse Spns2 expressed in G418-resistant human HeLa cells assessed as decrease in S1P level at 1 uM incubated for 16 to 18 hrs by LC-MS/MS analysis relative to control. The format is cell-based. The following applies: time 16-18 hrs. Summed up:
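HeLa cells stably transfected with mouse Spns2 (pcDNA3.1; G418-resistant pools). S1P catabolism blocked with 4-deoxypyridoxine 1 mM, NaF 2 mM and Na3VO4 0.2 mM. Near-confluent cells incubated 16–18 h at 37 °C with 1 μM inhibitor in serum-free medium containing 0.2% fatty-acid-free BSA. Medium S1P measured by LC-MS/MS; reported as % decrease versus no-inhibitor control, in duplicate.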

Data set [2] has as its target T1, Sphingosine-1-phosphate transporter SPNS2 (Mus musculus). As to the kind of experiment: Inhibition of mouse Spns2 expressed in G418-resistant human HeLa cells assessed as decrease in S1P level incubated for 16 to 18 hrs by LC-MS/MS analysis. The following applies: dose upper 10.0 µM, time 16-18 hrs. The format is cell-based. The essentials:
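HeLa pools stably expressing mouse Spns2 (G418-selected), with S1P breakdown blocked by 4-deoxypyridoxine 1 mM, NaF 2 mM and Na3VO4 0.2 mM. Cells exposed for 16–18 h at 37 °C to 1 nM–10 μM inhibitor in serum-free 0.2% fatty-acid-free BSA medium. Released S1P quantified by LC-MS/MS; IC50 from dose–response […].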

Data set [3] in a line: Drug uptake in C57BL/6J mouse plasma at 10 mg/kg, po measured after 4 hrs by LC-MS/MS analysis. The format is ADME, organism-based. The following applies: in vivo. Summed up: (§1)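 Three female C57BL/6j mice, 8–10 weeks old, given a single 10 mg/kg oral dose. Vehicle: 36.1% PEG400/9.1% ethanol/4.6% solutol/50% H2O. Blood sampled over time after dosing; plasma compound levels quantified by LC-MS/MS.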

Data set [4] can be described thus: Drug concentration in C57BL/6J mouse plasma at 10 mg/kg, po measured after 8 hrs LC-MS/MS analysis. In kind it is ADME, organism-based. Summed up: as §1
In data set [5] the test system is Mus musculus. The data set can be described thus: In vivo inhibition of Spns2 in C57BL/6J mouse assessed as decrease in lymphocytes count administered orally measured after 4 hrs by LC-MS/MS analysis. In kind it is functional, organism-based. The following applies: dose 10-100 mg/kg, route po. Summed up: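 Oral gavage at 10, 30 or 100 mg/kg, or vehicle (36.1% PEG400/9.1% ethanol/4.6% solutol/50% H2O), to five female C57BL/6j mice aged 8–10 weeks. Blood drawn 4 h post dose; lymphocytes counted in 20 μL blood on a haematology analyzer and compared with vehicle.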

In data set [6] the test system is Mus musculus. The data set can be described thus: Effect on plasma S1P level in C57BL/6J mouse at 10 to 100 mg/kg, po measured after 4 hrs by LC-MS/MS analysis. The format is functional, organism-based. Particulars: dose 10-100 mg/kg. The essentials:
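Five female C57BL/6j mice, 8–10 weeks old, dosed by oral gavage at 10, 30 or 100 mg/kg in 36.1% PEG400/9.1% ethanol/4.6% solutol/50% H2O, or vehicle alone. Plasma S1P measured by LC-MS/MS 4 h post dose and expressed relative to vehicle.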

Data set [7] concerns Mus musculus. As to the kind of experiment: Effect on plasma S1P level in C57BL/6J mouse at 3 to 30 mg/kg, ip measured after 6 hrs by LC-MS/MS analysis. Particulars: dose 3-30 mg/kg.

One may read the inhibition as the relative decrease from the control value, in per cent. Consider `CCCCCCCCCCc1ccc(NC(=O)N2CCNCC2)cc1.Cl`, for which the inhibition is 91% in data set [1], “Dose-Dependent Effect” in data set [2] and “Dose-Dependent Effect” in data set [5]. Moreover, the Drug uptake entry in data set [3] is listed as “Active”. Besides, in data set [4], the concentration at 8 h was > 500 nM. The result in data set [6] and in data set [7] was inactive.
With `CCCCCCCCCCc1ccc(NC(=O)N2CCN(C)CC2)cc1`, in data set [1], the inhibition is 3%.
With `CCCCCCCCCCc1ccc(NC(=O)N2CCN[C@H](C)C2)cc1`, the inhibition in data set [1] worked out at 80%.
